Values after ≈ are worked out from the molar mass of the structure shown. Active and inactive are the calls of the source. No cut-off for these calls is given here.
Legend:
[1] = Solubility of the compound in fasted state simulated intestinal fluid at pH 6.8; type: physicochemical
[2] = Clearance in rat at 3 mg/kg, iv by LC-MS/MS analysis; type: ADME, organism-based; details: in vivo
Outline: (§1)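 Rats were dosed IV as a solution in 75% PEG300:25% D5W, or orally as a suspension in 0.5% methylcellulose, 0.5% Tween80 and 99% water.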

[3] = Oral bioavailability in rat at 10 mg/kg administered via gavage by LC-MS/MS analysis; type: ADME, organism-based; details: in vivo; outline: as §1
[4] = target: T1, Bile acid receptor (Rattus norvegicus) (UniProt Q62735); assay: Agonist activity at FXR in rat primary hepatocytes assessed as induction of SHP mRNA level after 24 hrs by qPCR analysis; type: cell-based
T1 sequence (whole entry): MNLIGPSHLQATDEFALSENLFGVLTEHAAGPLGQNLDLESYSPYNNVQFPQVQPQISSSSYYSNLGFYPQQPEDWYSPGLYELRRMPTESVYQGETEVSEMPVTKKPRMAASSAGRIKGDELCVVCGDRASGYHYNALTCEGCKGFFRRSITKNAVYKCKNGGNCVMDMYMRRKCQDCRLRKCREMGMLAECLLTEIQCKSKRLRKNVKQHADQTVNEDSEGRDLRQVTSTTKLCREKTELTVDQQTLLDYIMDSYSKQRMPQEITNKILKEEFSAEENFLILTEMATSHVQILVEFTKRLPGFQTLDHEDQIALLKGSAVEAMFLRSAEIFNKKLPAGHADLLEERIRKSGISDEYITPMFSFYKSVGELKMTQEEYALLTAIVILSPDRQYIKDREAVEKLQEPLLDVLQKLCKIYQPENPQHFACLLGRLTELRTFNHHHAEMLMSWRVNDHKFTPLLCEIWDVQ

[5] = test system: Rattus norvegicus; assay: In vivo agonist activity at FXR in po dosed Sprague-Dawley rat assessed as induction of SHP mRNA level in liver administered as single dose after 7 hrs post dose by qPCR analysis; type: functional, organism-based
[6] = test system: Rattus norvegicus; assay: In vivo agonist activity at FXR in Sprague-Dawley rat assessed as downregulation of CYP8B1 mRNA level in liver at >0.03 mg/kg, po qd for 14 days measured 7 hrs post last dose on day 14 by qPCR analysis; type: functional, organism-based
[7] = Drug uptake in Sprague-Dawley rat liver at 0.1 mg/kg, po qd administered via gavage measured 7 hrs post last dose on day 14 by LC-MS/MS analysis; type: ADME, organism-based; details: read-out: Drug uptake
Outline: (§2)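 Drug concentration in liver was quantified from tissue homogenates, so these are total levels. Unbound liver concentration was not determined.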

[8] = Drug uptake in Sprague-Dawley rat plasma at 0.1 mg/kg, po qd administered via gavage measured 7 hrs post last dose on day 14 by LC-MS/MS analysis; type: ADME, organism-based
[9] = Drug uptake in Sprague-Dawley rat liver at 0.01 mg/kg, po qd administered via gavage measured 7 hrs post last dose on day 14 by LC-MS/MS analysis; type: ADME, organism-based; details: read-out: Drug uptake; outline: as §2
[10] = Drug uptake in Sprague-Dawley rat liver at 0.003 mg/kg, po qd administered via gavage measured 1 hr post last dose on day 14 by LC-MS/MS analysis; type: ADME, organism-based; details: read-out: Drug uptake; outline: as §2
[11] = test system: Rattus norvegicus; assay: Dose normalized AUC (0 to 24 hrs) in Sprague-Dawley rat at 3 mg/kg, po qd administered via gavage measured on day 11 by LC-MS/MS analysis; type: ADME, organism-based; details: in vivo
[12] = test system: Rattus norvegicus; assay: Dose normalized AUC (0 to 24 hrs) in Sprague-Dawley rat at 3 mg/kg, po qd administered via gavage measured on day 1 by LC-MS/MS analysis; type: ADME, organism-based; details: in vivo
[13] = test system: Rattus norvegicus; assay: Dose normalized AUC (0 to 24 hrs) in Sprague-Dawley rat at 0.03 mg/kg, po qd administered via gavage measured on day 11 by LC-MS/MS analysis; type: ADME, organism-based; details: in vivo
[14] = test system: Rattus norvegicus; assay: Dose normalized AUC (0 to 24 hrs) in Sprague-Dawley rat at 0.003 mg/kg, po qd administered via gavage measured on day 11 by LC-MS/MS analysis; type: ADME, organism-based; details: in vivo
[15] = AUC (0 to 24 hrs) in Sprague-Dawley rat at 3 mg/kg, po qd administered via gavage measured on day 11 by LC-MS/MS analysis; type: ADME, organism-based; set-up: dose 3 mg/kg, time < 24 hr, route oral; details: in vivo
[16] = AUC (0 to 24 hrs) in Sprague-Dawley rat at 0.3 mg/kg, po qd administered via gavage measured on day 11 by LC-MS/MS analysis; type: ADME, organism-based; set-up: dose 0.3 mg/kg, time < 24 hr, route oral; details: in vivo
[17] = AUC (0 to 24 hrs) in Sprague-Dawley rat at 0.1 mg/kg, po qd administered via gavage measured on day 1 by LC-MS/MS analysis; type: ADME, organism-based; set-up: time < 24 hr, dose 0.1 mg/kg, route oral; details: in vivo
[18] = Cmax in Sprague-Dawley rat at 3 mg/kg, po qd administered via gavage measured on day 11 by LC-MS/MS analysis; type: ADME, organism-based; set-up: dose 3 mg/kg, route oral; details: in vivo
[19] = Cmax in Sprague-Dawley rat at 0.3 mg/kg, po qd administered via gavage measured on day 11 by LC-MS/MS analysis; type: ADME, organism-based; set-up: dose 0.3 mg/kg, route oral; details: in vivo
[20] = Cmax in Sprague-Dawley rat at 0.3 mg/kg, po qd administered via gavage measured on day 1 by LC-MS/MS analysis; type: ADME, organism-based; set-up: dose 0.3 mg/kg, route oral; details: in vivo
[21] = Cmax in Sprague-Dawley rat at 0.1 mg/kg, po qd administered via gavage measured on day 11 by LC-MS/MS analysis; type: ADME, organism-based; set-up: dose 0.1 mg/kg, route oral; details: in vivo
[22] = target: T2, G-protein coupled bile acid receptor 1 (Homo sapiens, UniProt Q8TDU6); assay: Agonist activity at human TGR5
T2 sequence (Q8TDU6 whole entry): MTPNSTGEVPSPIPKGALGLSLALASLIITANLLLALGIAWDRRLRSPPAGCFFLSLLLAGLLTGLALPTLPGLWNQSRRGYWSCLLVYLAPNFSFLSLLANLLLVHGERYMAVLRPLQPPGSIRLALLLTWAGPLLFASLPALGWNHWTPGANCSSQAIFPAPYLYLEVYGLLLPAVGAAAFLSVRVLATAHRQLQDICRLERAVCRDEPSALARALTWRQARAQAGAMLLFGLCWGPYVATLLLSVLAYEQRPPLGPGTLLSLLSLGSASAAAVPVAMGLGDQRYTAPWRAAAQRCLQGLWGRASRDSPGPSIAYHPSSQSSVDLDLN

[23] = Protein binding in dog plasma at 0.5 mg/kg, iv or 2 mg/kg, po administered via gavage by LC-MS/MS analysis; type: ADME, organism-based, Canis lupus familiaris; details: read-out: PPB
[24] = Drug uptake in Sprague-Dawley rat liver at 1 mg/kg, po qd administered via gavage measured 7 hrs post last dose on day 14 by LC-MS/MS analysis; type: ADME, organism-based; details: read-out: Drug uptake; outline: as §2
[25] = Drug uptake in Sprague-Dawley rat plasma at 3 mg/kg, po qd administered via gavage measured 7 hrs post last dose on day 14 by LC-MS/MS analysis; type: ADME, organism-based
[26] = test system: Mus musculus; assay: Drug metabolism in mouse assessed as taurine conjugated metabolite formation at 5 mg/kg, iv or 10 mg/kg, po administered via gavage by LC-MS/MS analysis; type: ADME, organism-based; details: in vivo

O=C(O)c1cc(F)c2nc(N3C4CCC3CC(OCc3c(-c5ccccc5OC(F)(F)F)noc3C3CC3)C4)sc2c1 (stereo unspecified)
solubility [1]: 600 µM (≈ 362 µg/mL)
clearance [2]: 9 to 9.3 mL/min/kg
bioavailability [3]: 20%
Activity [4]: Dose-dependent effect
Activity [5]: Dose-dependent effect
Activity [6]: Active
concentration at 7 h [7]: 45 nM
concentration at 7 h [8]: 4.89 nM
concentration at 7 h [9]: 5.18 nM
concentration at 1 h [10]: 2.92 nM
AUC/dose [11]: 563 nM·h
AUC/dose [12]: 448 nM·h
AUC/dose [13]: 658 nM·h
AUC/dose [14]: 756 nM·h
AUC at 24 h [15]: 1.69 µM·h
AUC at 24 h [16]: 0.19 µM·h
AUC(0-t) at 24 h [17]: 0.041 µM·h
Cmax [18]: 127 nM
Cmax [19]: 14.8 nM
Cmax [20]: 13.5 nM
Cmax [21]: 7.1 nM
EC50 [22]: > 10 µM
fraction unbound [23]: 0.001
concentration at 7 h [24]: 230 nM
concentration at 7 h [25]: 115 nM
Drug metabolism [26]: Metabolite_Notdetected

— ChEMBL document CHEMBL4028903 (J Med Chem, 2017)
